Assay results reported in ChEMBL document CHEMBL1765069, “Decahydroquinoline amides as highly selective CB2 agonists: role of selectivity on in vivo efficacy in a rodent model of analgesia” (Bioorg Med Chem Lett, 2011).
Where “and” joins values, the source holds several entries; their conditions need not be identical. Equal entries are not always repeated.

Assays:
Cannabinoid receptor 2 [1] = target: T1, Cannabinoid receptor 2 (Homo sapiens, UniProt P34972); assay: Agonist activity at human CB2 receptor expressed in CHOK1 cells assessed as inhibition of forskolin-induced cAMP production treated 15 mins before forskolin challenge measured after 1 hr by HTRF assay relative to control; assay type: functional, cell-based; details: CHO-K1
T1 sequence (P34972 whole entry): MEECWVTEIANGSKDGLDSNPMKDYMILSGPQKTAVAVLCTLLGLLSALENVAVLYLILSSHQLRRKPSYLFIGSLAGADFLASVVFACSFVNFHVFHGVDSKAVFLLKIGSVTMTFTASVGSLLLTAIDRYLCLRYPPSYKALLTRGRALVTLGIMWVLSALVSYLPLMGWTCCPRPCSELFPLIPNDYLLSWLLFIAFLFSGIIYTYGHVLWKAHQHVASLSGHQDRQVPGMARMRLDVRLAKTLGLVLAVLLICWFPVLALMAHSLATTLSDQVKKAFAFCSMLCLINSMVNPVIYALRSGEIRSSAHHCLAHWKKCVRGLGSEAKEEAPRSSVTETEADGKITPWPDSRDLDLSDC
Procedure, shortened: (§1)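 CHO-K1 cells (1000 per well) expressing human or rat CB1 or CB2 were preincubated with compound at room temperature for 15 min. Forskolin at EC70 was then added for a further 30 min at room temperature. cAMP was read by HTRF (d2-cAMP plus anti-cAMP-cryptate, final 1 h at room temperature). IC50 and % Emax were reported.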

Cannabinoid receptor 1 [2] = target: T2, Cannabinoid receptor 1 (Homo sapiens, UniProt P21554); assay: Agonist activity at human CB1 receptor expressed in CHOK1 cells assessed as inhibition of forskolin-induced cAMP production treated 15 mins before forskolin challenge measured after 1 hr by HTRF assay relative to control; assay type: functional, cell-based; details: CHO-K1; procedure, shortened: as §1
T2 sequence (P21554 whole entry): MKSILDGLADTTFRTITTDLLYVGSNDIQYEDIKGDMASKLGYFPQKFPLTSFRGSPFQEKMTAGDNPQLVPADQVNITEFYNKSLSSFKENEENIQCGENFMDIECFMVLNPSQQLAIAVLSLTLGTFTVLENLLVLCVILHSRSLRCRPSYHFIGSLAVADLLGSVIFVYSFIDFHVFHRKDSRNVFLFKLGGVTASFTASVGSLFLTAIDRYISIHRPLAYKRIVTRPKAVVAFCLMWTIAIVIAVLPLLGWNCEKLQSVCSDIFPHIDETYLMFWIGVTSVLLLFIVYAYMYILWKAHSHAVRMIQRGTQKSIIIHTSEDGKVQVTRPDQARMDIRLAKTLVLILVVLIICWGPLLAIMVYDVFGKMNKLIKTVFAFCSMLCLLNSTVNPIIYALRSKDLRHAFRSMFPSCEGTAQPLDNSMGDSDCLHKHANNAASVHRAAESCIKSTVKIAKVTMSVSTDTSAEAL

Cannabinoid receptor 2 [3] = target: T1, Cannabinoid receptor 2; assay: Agonist activity at human CB2 receptor expressed in CHOK1 cells assessed as inhibition of forskolin-induced cAMP production treated 15 mins before forskolin challenge measured after 1 hr by HTRF assay; assay type: functional, cell-based, CHO-K1
Procedure, shortened: (§2)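 CHO-K1 cells (1000 per well) expressing human or rat CB1 or CB2 were preincubated with compound for 15 min at room temperature. Forskolin was then added at its EC70 for 30 min at room temperature. cAMP was detected by HTRF (d2-cAMP plus anti-cAMP cryptate) after a final 1 h incubation at room temperature. Values are reported as IC50 with % Emax.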

Cannabinoid receptor 1 [4] = target: T2, Cannabinoid receptor 1; assay: Agonist activity at human CB1 receptor expressed in CHOK1 cells assessed as inhibition of forskolin-induced cAMP production treated 15 mins before forskolin challenge measured after 1 hr by HTRF assay; assay type: functional, cell-based, CHO-K1; procedure, shortened: as §2

SMILES | Emax (Cannabinoid receptor 2 [1]) | Emax (Cannabinoid receptor 1 [2]) | IC50 (Cannabinoid receptor 2 [3]) | IC50 (Cannabinoid receptor 1 [4]) [nM]
O=C(c1csc(-c2ccncc2)n1)N1CCC(O)(c2ccccc2)[C@@H]2CCCC[C@@H]21 (single isomer, unassigned; form 1) [listing 1 of 2 here] | 100% | 12% | – | –
O=C(c1ccccc1)N1CC[C@](O)(c2cccc(Cl)c2)[C@H]2CCCC[C@@H]21 | 69% | – | 493 nM | –
CN1CCC(C(=O)N2CC[C@@](O)(c3ccccc3)[C@@H]3CCCC[C@@H]32)CC1 (racemic) | 98% | – | 395 nM | > 17000
O=C(C1CN(CC(F)(F)F)CCO1)N1CC[C@@](O)(c2ccccc2)[C@@H]2CCCC[C@@H]21 (mixture of isomers) | 99% | 96% | 30 nM | 4040
CN1CCCCC1C(=O)N1CC[C@@](O)(c2ccccc2)[C@@H]2CCCC[C@@H]21 (mixture of isomers) | 100% | – | 56 nM | > 17000
O=C(C1CNCCN1)N1CC[C@@](O)(c2ccccc2)[C@@H]2CCCC[C@@H]21 (mixture of isomers) | 91% | – | 62 nM | > 17000
O=C(c1ccc(OCC(F)(F)F)nc1)N1CC[C@@](O)(c2ccccc2)[C@@H]2CCCC[C@@H]21 (racemic) | 100% | – | 16 nM | > 17000
O=C1CC(C(=O)N2CC[C@@](O)(c3ccccc3)[C@@H]3CCCC[C@@H]32)CN1 (mixture of isomers) | 89% | – | 3470 nM | > 17000
O=C(c1ccncc1F)N1CC[C@@](O)(c2ccccc2)[C@@H]2CCCC[C@@H]21 (racemic) | 99% | – | 6.3 nM | > 17000
CN1CCC(C(=O)N2CC[C@](O)(c3ccccc3)[C@H]3CCCC[C@@H]32)C1 (stereo not given in full) | 34% | 34% | > 17000 nM | > 17000
O=C(c1csc(-c2ccncc2)n1)N1CCC(O)(c2ccccc2)[C@@H]2CCCC[C@@H]21 (single isomer, unassigned; form 4) [listing 1 of 2 here] | – | – | > 17000 nM | 930
O=C(c1cc(-c2ccccc2F)[nH]n1)N1CC[C@](O)(c2ccccc2)[C@H]2CCCC[C@H]21 | 99% | 46% | 21 nM | > 17000
O=C(c1ccccc1)N1CC[C@](O)(c2ccccc2)[C@H]2CCCC[C@H]21 | 100% | 76% | 4.2 nM | 4540
O=C(c1cc(-c2ccccc2F)[nH]n1)N1CC[C@](O)(c2ccccc2)[C@H]2CCCC[C@@H]21 | 81% | 56% | – | –
O=C(c1ccon1)N1CC[C@@](O)(c2ccccc2)[C@@H]2CCCC[C@@H]21 (racemic) | 102% | – | 11 nM | > 17000
O=C1CCC(C(=O)N2CC[C@@](O)(c3ccccc3)[C@@H]3CCCC[C@@H]32)N1 (mixture of isomers) | 102% | – | 193 nM | > 17000
O=C(c1ccccc1)N1CC[C@](O)(c2ccccn2)[C@H]2CCCC[C@@H]21 | 65% | – | 1360 nM | –
CS(=O)(=O)c1cccc([C@@]2(O)CCN(C(=O)c3ccccc3)[C@H]3CCCC[C@@H]32)c1 | 52% | – | 338 nM | –
O=C(c1csc(-c2ccncc2)n1)N1CCC(O)(c2ccccc2)[C@@H]2CCCC[C@@H]21 (single isomer, unassigned; form 2) [listing 1 of 2 here] | – | – | 7.9 nM | > 17000
COc1ccc([C@@]2(O)CCN(C(=O)c3ccccc3)[C@H]3CCCC[C@@H]32)cc1 | 66% | – | 358 nM | –
O=C(c1nnc[nH]1)N1CC[C@@](O)(c2ccccc2)[C@@H]2CCCC[C@@H]21 (racemic) | 101% | – | 282 nM | > 17000
O=C(c1ncccn1)N1CC[C@@](O)(c2ccccc2)[C@@H]2CCCC[C@@H]21 (racemic) | 101% | – | 29 nM | > 17000
O=C(c1cccc2[nH]ncc12)N1CCC(O)(c2ccccc2)[C@@H]2CCCC[C@@H]21 (stereo not given in full) [listing 1 of 2 here] | 100% | 95% | – | –
O=C(c1cccc2[nH]ncc12)N1CCC(O)(c2ccccc2)[C@@H]2CCCC[C@@H]21 (single isomer, unassigned) [listing 1 of 2 here] | – | – | 1.6 nM | > 17000
O=C(c1cccc2[nH]ccc12)N1CC[C@](O)(c2ccccc2)[C@H]2CCCC[C@H]21 | 100% | 64% | 0.62 nM | > 17000
O=C(c1csc(-c2ccncc2)n1)N1CCC(O)(c2ccccc2)[C@@H]2CCCC[C@@H]21 (single isomer, unassigned; form 3) [listing 1 of 2 here] | 97% | 51% | – | –
Cc1cccc(C(=O)N2CC[C@@](O)(c3ccccc3)[C@@H]3CCCC[C@@H]32)n1 (racemic) | 99% | – | 6.1 nM | > 17000

SMILES | Emax (Cannabinoid receptor 2 [1]) | Emax (Cannabinoid receptor 1 [2]) | IC50 (Cannabinoid receptor 2 [3]) | IC50 (Cannabinoid receptor 1 [4]) [nM]
O=C(c1ccc(C2CC2)nc1)N1CC[C@@](O)(c2ccccc2)[C@@H]2CCCC[C@@H]21 (racemic) | 96% | – | 12 nM | > 17000
O=C(c1csc(-c2ccncc2)n1)N1CCC(O)(c2ccccc2)[C@@H]2CCCC[C@@H]21 (stereo not given in full) [listing 1 of 2 here] | 77% and 89% | 10% and 3% | – | –
CN1CC(C(=O)N2CC[C@@](O)(c3ccccc3)[C@@H]3CCCC[C@@H]32)CCC1=O (mixture of isomers) | 99% | – | 135 nM | > 17000
O=C(c1csc(-c2ccncc2)n1)N1CCC(O)(c2ccccc2)[C@@H]2CCCC[C@@H]21 (single isomer, unassigned; form 4) [listing 2 of 2 here] | 19% | 46% | – | –
CS(=O)(=O)c1ccc([C@@]2(O)CCN(C(=O)c3ccccc3)[C@H]3CCCC[C@@H]32)cc1 | 56% | – | 106 nM | –
O=C(c1ccccc1)N1CC[C@](O)(c2cccnc2)[C@H]2CCCC[C@@H]21 | 86% | – | 938 nM | –
O=C(c1cn(CC(F)(F)F)cn1)N1CC[C@@](O)(c2ccccc2)[C@@H]2CCCC[C@@H]21 (racemic) | 104% | – | 26 nM | > 17000
O=C(c1cccc2[nH]ncc12)N1CCC(O)(c2ccccc2)[C@@H]2CCCC[C@@H]21 (stereo not given in full) [listing 2 of 2 here] | – | – | 4.9 nM | 4250
O=C(c1cscn1)N1CC[C@@](O)(c2ccccc2)[C@@H]2CCCC[C@@H]21 (racemic) | 101% | – | 41 nM | > 17000
O=C(c1ccccc1)N1CC[C@](O)(c2ccc(Cl)cc2)[C@H]2CCCC[C@@H]21 | 88% | – | 155 nM | –
O=C(c1csc(-c2ccncc2)n1)N1CCC(O)(c2ccccc2)[C@@H]2CCCC[C@@H]21 (stereo not given in full) [listing 2 of 2 here] | – | – | 5220 nM and 597 nM | > 17000
O=C(c1ccc(Cl)cc1)N1CC[C@](O)(c2ccccc2)[C@H]2CCCC[C@H]21 | 90% | 79% | 0.14 nM | 312
O=C(c1csc(-c2ccncc2)n1)N1CCC(O)(c2ccccc2)[C@@H]2CCCC[C@@H]21 (single isomer, unassigned; form 1) [listing 2 of 2 here] | – | – | 0.55 nM | > 17000
O=C(c1csc(-c2ccncc2)n1)N1CCC(O)(c2ccccc2)[C@@H]2CCCC[C@@H]21 (single isomer, unassigned; form 2) [listing 2 of 2 here] | 98% | 18% | – | –
Cc1ccc(C(=O)N2CC[C@@](O)(c3ccccc3)[C@@H]3CCCC[C@@H]32)cn1 (racemic) | 99% | – | – | –
O=C(c1ccccc1)N1CC[C@](O)(c2ccccc2)[C@H]2CCCC[C@@H]21 | 99% | 14% | 45 nM | > 17000
CN1CCC(C(=O)N2CC[C@](O)(c3ccccc3)[C@H]3CCCC[C@H]32)C1 (stereo not given in full) | 102% | 6% | 5.9 nM | > 17000
O=C(c1ccc(C(F)(F)F)nc1)N1CC[C@@](O)(c2ccccc2)[C@@H]2CCCC[C@@H]21 (racemic) | 96% | – | 12 nM | > 17000
O=C(c1ccncn1)N1CC[C@@](O)(c2ccccc2)[C@@H]2CCCC[C@@H]21 (racemic) | 103% | – | 140 nM | > 17000
Cn1ccnc1C(=O)N1CC[C@@](O)(c2ccccc2)[C@@H]2CCCC[C@@H]21 (racemic) | 100% | – | 124 nM | > 17000
O=C(c1ccccc1)N1CC[C@](O)(c2cccc(C(F)(F)F)c2)[C@H]2CCCC[C@@H]21 | -16% | – | 810 nM | –
O=C(c1cc(-c2ccccc2F)n[nH]1)N1CC[C@](O)(c2ccccc2)[C@H]2CCCC[C@@H]21 | – | – | 1290 nM | > 17000
O=C([C@@H]1C[C@@H](O)CCN1)N1CC[C@@](O)(c2ccccc2)[C@@H]2CCCC[C@@H]21 (racemic) | 87% | – | 2180 nM | > 17000
N#Cc1cccc([C@@]2(O)CCN(C(=O)c3ccccc3)[C@H]3CCCC[C@@H]32)c1 | 85% | – | 1050 nM | –
O=C(c1cccc2[nH]ncc12)N1CCC(O)(c2ccccc2)[C@@H]2CCCC[C@@H]21 (single isomer, unassigned) [listing 2 of 2 here] | 100% | 28% | – | –
O=C(c1csc(-c2ccncc2)n1)N1CCC(O)(c2ccccc2)[C@@H]2CCCC[C@@H]21 (single isomer, unassigned; form 3) [listing 2 of 2 here] | – | – | 388 nM | > 17000
